Kir21 inh: blocks the mouse Kir2.1 inward-rectifier potassium channel. P35561. HEK293-Kir2.1, FluxOR thallium flux fluorescence; active compounds read low. B-score at 10 µM. 310,000 compounds, 0.85% hits. AID 1672;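 active means fluorescence ratio B-score at or below minus 3 SD of library scores, with starting-brightness B-score within 2 SD, cut at about -4.2 in these data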;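 further: channel flux triggered by added potassium and thallium sulfate stimulus; B-score of peak minus minimum fluorescence over baseline after thallium stimulus; more negative B-score means stronger Kir2.1 block with less thallium influx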
TRPC4 block: inhibitors of mouse TRPC4 channel | HEK293 TRPC4beta/mu-opioid, DAMGO-evoked Fluo4 calcium flux; active compounds read low | B-score at 10 µM | 300,000 compounds, 0.39% hits | Q9QUQ5;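 active means B-score over 3 SD under the library average, no early fluorescence shift, positive overall ratio signal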
Target sequence (Q9QUQ5 whole entry, looked up): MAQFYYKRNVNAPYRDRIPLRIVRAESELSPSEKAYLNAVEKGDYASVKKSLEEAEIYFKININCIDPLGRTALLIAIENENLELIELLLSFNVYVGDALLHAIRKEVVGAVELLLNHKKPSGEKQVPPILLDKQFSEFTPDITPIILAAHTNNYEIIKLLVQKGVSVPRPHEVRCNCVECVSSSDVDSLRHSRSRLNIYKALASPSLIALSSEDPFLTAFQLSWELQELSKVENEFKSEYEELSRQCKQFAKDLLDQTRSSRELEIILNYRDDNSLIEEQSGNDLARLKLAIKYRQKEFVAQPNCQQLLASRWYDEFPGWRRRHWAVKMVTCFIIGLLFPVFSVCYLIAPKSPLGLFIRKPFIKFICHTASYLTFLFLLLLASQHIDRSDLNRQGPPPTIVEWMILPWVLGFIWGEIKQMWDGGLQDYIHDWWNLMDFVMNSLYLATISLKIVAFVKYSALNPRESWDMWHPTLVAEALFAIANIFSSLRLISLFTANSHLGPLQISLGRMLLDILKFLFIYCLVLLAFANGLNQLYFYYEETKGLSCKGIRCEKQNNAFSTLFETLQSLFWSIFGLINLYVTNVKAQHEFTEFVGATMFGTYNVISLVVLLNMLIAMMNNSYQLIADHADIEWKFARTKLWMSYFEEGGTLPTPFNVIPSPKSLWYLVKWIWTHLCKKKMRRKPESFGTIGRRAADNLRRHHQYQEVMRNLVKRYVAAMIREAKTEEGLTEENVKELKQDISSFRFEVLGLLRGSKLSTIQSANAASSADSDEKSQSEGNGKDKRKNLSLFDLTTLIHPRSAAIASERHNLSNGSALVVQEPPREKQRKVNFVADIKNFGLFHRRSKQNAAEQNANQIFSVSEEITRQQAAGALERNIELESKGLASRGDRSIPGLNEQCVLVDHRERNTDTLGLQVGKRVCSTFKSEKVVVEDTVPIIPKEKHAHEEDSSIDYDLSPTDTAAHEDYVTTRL
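Assay system: TRPC4beta/mu-opioid receptor HEK293 cell line; compound dosing: single concentration per test compound; detection: Fluo4 Ca2+ flux fluorescence; evaluation: per-well B score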
TRPC6 activator: mouse TRPC6 channel activation; Q61143; HEK293-TRPC6 membrane potential dye fluorescence; active compounds read high; B-score at 10 µM; 310,000 compounds, 0.13% hits;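 active means B-score of the integrated fluorescence ratio above library mean plus 3 SD, and starting fluorescence ratio within library mean plus 5 SD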;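 further: higher score means more depolarization so channel activation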
TRPC4 agonist: TRPC4 (mouse) channel activation. Q9QUQ5. HEK293 TRPC4beta/mu-opioid, Fluo4 calcium fluorescence; active compounds read high. B-score at 10 µM. 310,000 compounds, 0.49% hits. AID 2237;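 active means B-score above 5 SD of library B-scores, and initial fluorescence ratio not above library mean plus 5 SD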;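 further: positive B-score marks a calcium rise read as TRPC4 activation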
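System – HEK293 cells stably co-expressing mouse TRPC4beta and mu-opioid receptor · Signal – Fluo4 calcium-sensitive dye fluorescence, kinetic, 1 Hz baseline · Benchmarks – buffer (low) and maximal DAMGO (high) · Read-out – B score of integrated fluorescence ratio per well · Incubation – dye loading 45 min room temperature, 110 s kinetic read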
TRPC4 potent: TRPC4 (mouse) allosteric potentiation | AID 2227 | 310,000 compounds, 0.42% hits | Q9QUQ5 | HEK293 TRPC4beta/mu-opioid, DAMGO EC20, Fluo-4 Ca2+ flux; active compounds read high | B-score at 10 µM;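 active means B-score of calcium response area above 5 SD of library B-scores, with initial fluorescence ratio within 5 SD of library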
TRPC6 inh: mouse TRPC6 channel inhibition; Q61143; 310,000 compounds, 1.1% hits; B-score at 10 µM; HEK293-TRPC6, membrane potential dye, ACh-evoked depolarization; active compounds read low;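 active means B-score under library mean minus 3 SD, initial fluorescence not abnormally high, positive integrated signal ratio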;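 further: B-score derived from integrated fluorescence ratio over the kinetic read; more negative B-score means stronger inhibition of depolarization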
TRPC4 sel inh 2: second check of whether TRPC6 inhibitors also affect mouse TRPC4 | inhibition, % at 10 µM | AID 2776 | shares compounds with TRPC6 inh | HEK293 TRPC4/MOR, membrane potential dye fluorescence; channel activated by saturating DAMGO dose | 920 compounds, 42% hits;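 active means compounds whose fluorescence signal differed from control wells by over 3 SD, either direction, in both duplicate plates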
TRPC4 spec: mouse TRPC4 off-target activity of TRPC6 inhibitors; activity change, negative = inhibition, % at 10 µM; shares compounds with TRPC6 inh; HEK293 TRPC4/mu-opioid, membrane potential fluorescence; 920 compounds, 61% hits;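 active means rise or fall in signal beyond 3 SD of buffer-only wells in both replicate plates, either sign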;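 further: integrated kinetic ratio of fluorescence range over baseline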
HEK293 MPD ctr 2-1: second check of TRPC6 inhibitor effects in parental HEK293 cells | 920 compounds, 31% hits | AID 2779 | shares compounds with TRPC6 inh | signal change vs control, % at 10 µM | parental HEK293 membrane potential dye fluorescence; maximal acetylcholine challenge after compound addition;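 active means membrane potential signal moving either way by over 3 SD of the maximum-effect control, in both duplicate plates, meaning non-specific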
HEK293 MPD ctr-1: counter-screen for TRPC6 inhibitors: effect in parental HEK293 cells; 920 compounds, 60% hits; shares compounds with TRPC6 inh; parental HEK293 membrane potential dye fluorescence; membrane potential signal change, % at 10 µM; AID 2780;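 active means membrane potential signal shifting up or down by more than 3 SD of buffer-only wells, on both duplicate plates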
HEK293 MPD ctr-2: parental HEK293 nonspecific activity of TRPC6 modulators; shares compounds with TRPC6 inh; membrane potential dye fluorescence; membrane potential signal change, % at 10 µM; 2,400 compounds, 51% hits; AID 488924;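 active means membrane potential signal moves up or down beyond 5 SD from buffer-only wells, on both duplicate plates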
HEK293 MPD ctr 2-2: parental HEK293 nonspecific activity of TRPC6 modulators, second screen. 2,400 compounds, 14% hits. membrane potential dye fluorescence; after compound, maximal acetylcholine stimulation. shares compounds with TRPC6 inh. AID 488926. inhibition, % at 10 µM;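 active means membrane potential signal drops by more than 5 SD from the mean control signal, in both duplicate plates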
TRPC4/MOR mod: tests whether TRPC6 modulators also affect mouse TRPC4; AID 488927; shares compounds with TRPC6 inh; HEK293 TRPC4/mu-opioid, membrane potential fluorescence; 2,400 compounds, 69% hits; percent change from control (negative = decrease, positive = increase), % at 10 µM;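 active means membrane potential signal moved up or down beyond 5 SD of buffer control wells, in both duplicate plates, actives on both sides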
TRPC4 ctr inh 2: second check of whether TRPC6 modulators also affect mouse TRPC4; shares compounds with TRPC6 inh; AID 488928; 2,400 compounds, 55% hits; inhibition, % at 10 µM; HEK293 TRPC4/mu-opioid, membrane potential dye fluorescence; stimulated with maximal-effect DAMGO;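 active means drop in membrane potential signal beyond 5 SD of the control wells in both duplicate plates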;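 further: TRPC4 counter screen for TRPC6 hits run under conditions tuned for TRPC6 not TRPC4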
TRPC6 block conf: confirmation of mouse TRPC6 inhibitors; shares compounds with TRPC6 inh; HEK293-TRPC6, membrane potential dye, ACh-evoked depolarization; inhibition, % at 10 µM; 3,300 compounds, 43% hits; AID 488960;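 active means fluorescence ratio falls more than 5 SD below the full-stimulation control mean, in both duplicate runs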;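 further: integrated fluorescence ratio of peak minus minimum over baseline after agonist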
TRPC6 act confirm: confirmation of mouse TRPC6 activators. shares compounds with TRPC6 inh. HEK293-TRPC6 membrane potential dye fluorescence, FDSS. activation, % at 10 µM. 2,800 compounds, 11% hits;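 active means ratio signal rise beyond 5 SD above unstimulated control wells' mean, seen in both duplicate runs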
Numbers stand for hits. An excerpt weighted towards active compounds, which were near 3% of everything screened.

`CS(=O)(=O)c1ccc(Cl)c(NC(=O)COC(=O)c2cccc(S(=O)(=O)N3CCCCC3)c2)c1` gave Kir21 inh inactive, TRPC4 block inactive, TRPC6 activator inactive, TRPC4 agonist inactive, TRPC4 potent inactive, TRPC6 inh -5.69, HEK293 MPD ctr-2 inactive, HEK293 MPD ctr 2-2 inactive, TRPC4/MOR mod inactive, TRPC4 ctr inh 2 inactive, TRPC6 block conf inactive and TRPC6 act confirm inactive.
Screening O=C(Nc1cc(C(F)(F)F)ccc1-n1cnc2ccccc21)c1ccccc1 returned Kir21 inh inactive, TRPC4 block inactive, TRPC6 activator inactive, TRPC4 agonist inactive, TRPC4 potent inactive, TRPC6 inh -5.26, HEK293 MPD ctr-2 106.5%, HEK293 MPD ctr 2-2 inactive, TRPC4/MOR mod 19.0%, TRPC4 ctr inh 2 inactive and TRPC6 block conf 47.0%.
`CC(C)Cc1ccc(C2=CSC3=NCCN23)cc1` gave Kir21 inh inactive, TRPC4 block inactive, TRPC6 activator inactive, TRPC4 agonist inactive, TRPC4 potent inactive, TRPC6 inh -5.8, HEK293 MPD ctr-2 94%, HEK293 MPD ctr 2-2 inactive, TRPC4/MOR mod inactive, TRPC4 ctr inh 2 55% and TRPC6 block conf 48%.
`COc1cc([N+](=O)[O-])ccc1NC(=S)NNC(=O)CCC(=O)Nc1ccccc1Cl` gave Kir21 inh inactive, TRPC4 block inactive, TRPC6 activator inactive, TRPC4 agonist inactive, TRPC4 potent inactive and TRPC6 inh inactive.
COc1ccc(Cl)cc1NC(=O)CN(C)C(=O)Cc1ccsc1 was read as Kir21 inh inactive, TRPC4 block inactive, TRPC6 activator inactive, TRPC4 agonist inactive, TRPC4 potent inactive and TRPC6 inh inactive.
For CCN(CC)CCNC(=O)Cn1nc(Cc2ccccc2)c2ccccc2c1=O the results were Kir21 inh inactive, TRPC4 block inactive, TRPC6 activator inactive, TRPC4 agonist inactive, TRPC4 potent inactive and TRPC6 inh inactive.
`CN(C)CCCN(C(=O)c1ccc2c(c1)OCCO2)c1nc2cc3c(cc2s1)OCO3` gave Kir21 inh inactive, TRPC4 block inactive, TRPC6 activator inactive, TRPC4 agonist inactive, TRPC4 potent inactive, TRPC6 inh -5.7, HEK293 MPD ctr-2 inactive, HEK293 MPD ctr 2-2 inactive, TRPC4/MOR mod -18%, TRPC4 ctr inh 2 80%, TRPC6 block conf 78% and TRPC6 act confirm inactive.
`Cc1ccc(NC(=O)c2cc(-c3cccs3)nc3ccccc23)nc1` gave Kir21 inh inactive, TRPC4 block inactive, TRPC6 activator inactive, TRPC4 agonist inactive, TRPC4 potent inactive, TRPC6 inh -6.4, HEK293 MPD ctr-2 inactive, HEK293 MPD ctr 2-2 inactive, TRPC4/MOR mod inactive, TRPC4 ctr inh 2 39%, TRPC6 block conf inactive and TRPC6 act confirm inactive.
`CCN1CCN(c2nc(-c3cccnc3)nc3ccccc23)CC1` gave Kir21 inh inactive, TRPC4 block inactive, TRPC6 activator inactive, TRPC4 agonist inactive, TRPC4 potent inactive, TRPC6 inh -8.2, HEK293 MPD ctr-2 -356%, HEK293 MPD ctr 2-2 inactive, TRPC4/MOR mod -58%, TRPC4 ctr inh 2 62%, TRPC6 block conf 58% and TRPC6 act confirm inactive.
Cc1cc(C)n(-c2nc(SCCN(C)C)c3c4c(sc3n2)CCCC4)n1 was read as Kir21 inh -8, TRPC4 block inactive, TRPC6 activator inactive, TRPC4 agonist 95, TRPC4 potent inactive, TRPC6 inh -6.1, HEK293 MPD ctr-2 inactive, HEK293 MPD ctr 2-2 inactive, TRPC4/MOR mod inactive, TRPC4 ctr inh 2 72%, TRPC6 block conf 46% and TRPC6 act confirm inactive.
`COCCSc1ccccc1C(=O)NCc1cccnc1` gave Kir21 inh inactive, TRPC4 block inactive, TRPC6 activator inactive, TRPC4 agonist inactive, TRPC4 potent inactive and TRPC6 inh inactive.
Screening Cc1nc2ccccc2n1S(=O)(=O)c1cc(C(=O)O)ccc1Cl returned Kir21 inh inactive, TRPC4 block inactive, TRPC6 activator inactive, TRPC4 agonist inactive, TRPC4 potent inactive and TRPC6 inh inactive.
CCOC(=O)C1CCN(C(=O)c2sc3nc(C)nc(N4CCC(C)CC4)c3c2C)CC1 was read as Kir21 inh inactive, TRPC4 block inactive, TRPC6 activator 14, TRPC4 agonist inactive, TRPC4 potent inactive, TRPC6 inh -9, HEK293 MPD ctr-2 198%, HEK293 MPD ctr 2-2 inactive, TRPC4/MOR mod 30%, TRPC4 ctr inh 2 inactive, TRPC6 block conf 78% and TRPC6 act confirm 127%.
`OC(c1cccs1)(c1cccs1)C1C[N+]2(CF)CCC1CC2` (stereo not drawn) gave Kir21 inh inactive, TRPC4 block inactive, TRPC6 activator inactive, TRPC4 agonist inactive, TRPC4 potent inactive, TRPC6 inh -6.4, HEK293 MPD ctr-2 inactive, HEK293 MPD ctr 2-2 inactive, TRPC4/MOR mod inactive, TRPC4 ctr inh 2 inactive, TRPC6 block conf 40% and TRPC6 act confirm inactive.
O=P(O)(C(O)c1ccccc1)C(O)c1ccccc1 (stereo not drawn) was read as Kir21 inh inactive, TRPC4 block inactive, TRPC6 activator inactive, TRPC4 agonist inactive, TRPC4 potent inactive and TRPC6 inh inactive.

High-throughput results: PubChem, Johns Hopkins Ion Channel Center
